Source: ChEMBL document CHEMBL4680229, “Design, synthesis and bioactivity study of N-salicyloyl tryptamine derivatives as multifunctional agents for the treatment of neuroinflammation” (Eur J Med Chem, 2020)
The source made the active and inactive calls. No cut-off for these calls is given here.

Experiments:
[1] = Induction of apoptosis in LPS-induced hippocampal neuroinflammatory Kunming mouse model at 50 mg/kg, ip administered bid for 6 days by Nissl staining based microscopic method; assay type: organism-based; conditions: in vivo, 144 h, time 6 day
Procedure, shortened: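 Male Kunming mice (8 weeks, 20–25 g, n = 10/group) were anaesthetised with i.p. chloral hydrate, then given LPS (3 μL of 10 mg/mL) into the lateral ventricle at 0.5 μL/min; sham mice received 3 μL saline. Compound was then given i.p. at 50 mg/kg in saline with 1% methyl cellulose for six consecutive days. Behaviour and deaths were recorded, and hippocampal slices were Nissl-stained.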

[2] = biological target: Prostaglandin G/H synthase 2 (Homo sapiens) (UniProt P35354); experiment: Inhibition of human COX2 assessed as reduction in PGF2alpha formation using arachidonic acid as substrate incubated for 10 mins by ELISA
Prostaglandin G/H synthase 2 (Homo sapiens), sequence (P35354 whole entry, looked up): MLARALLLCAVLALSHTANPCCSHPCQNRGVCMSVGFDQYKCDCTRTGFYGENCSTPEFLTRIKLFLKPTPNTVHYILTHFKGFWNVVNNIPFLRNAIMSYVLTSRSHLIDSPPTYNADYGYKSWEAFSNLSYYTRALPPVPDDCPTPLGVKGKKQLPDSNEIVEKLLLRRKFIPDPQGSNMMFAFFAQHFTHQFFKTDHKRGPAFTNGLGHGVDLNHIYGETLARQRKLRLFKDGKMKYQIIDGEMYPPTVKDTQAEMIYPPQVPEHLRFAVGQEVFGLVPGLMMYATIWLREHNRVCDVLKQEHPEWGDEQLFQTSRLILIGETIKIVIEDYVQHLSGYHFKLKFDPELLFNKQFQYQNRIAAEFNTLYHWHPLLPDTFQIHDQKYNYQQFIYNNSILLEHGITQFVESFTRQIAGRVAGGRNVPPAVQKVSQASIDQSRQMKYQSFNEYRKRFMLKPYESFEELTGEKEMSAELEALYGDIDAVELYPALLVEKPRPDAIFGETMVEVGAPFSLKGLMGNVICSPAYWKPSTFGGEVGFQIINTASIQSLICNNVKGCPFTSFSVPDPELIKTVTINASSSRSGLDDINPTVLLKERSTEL

[3] = biological target: Prostaglandin G/H synthase 1 (Homo sapiens) (UniProt P23219); experiment: Inhibition of human COX1 assessed as reduction in PGF2alpha formation using arachidonic acid as substrate incubated for 10 mins by ELISA
Mus musculus = experiment: Antiinflammatory activity against LPS-induced hippocampal neuroinflammatory Kunming mouse model assessed as reduction in GFAP level in hippocampus at 50 mg/kg, ip administered bid for 6 days by DAPI staining based microscopic method; assay type: functional, organism-based; conditions: time 6.0 day
Homo sapiens = species: Homo sapiens; experiment: Selectivity index, ratio of IC50 for inhibition of human COX1 to IC50 for inhibition of human COX2
C6 [4] = experiment: Cytotoxicity against rat C6 cells assessed as reduction in cell viability after 24 hrs by MTT assay; assay type: cell-based; conditions: C6, 24 h
Procedure, shortened: (§1)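 C6 or BV2 cells seeded at 1–5×10^5 per well; after 12 h exposed to 0, 6.25, 12.5, 25, 50 or 100 μM (final, DMSO <0.4%) for 24 h. MTT added for 4 h, dissolved in DMSO, read at 570 nm. IC50 as mean of three independent experiments run in triplicate.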

BV-2 [5] = experiment: Cytotoxicity against mouse BV-2 cells assessed as reduction in cell viability after 24 hrs by MTT assay; assay type: cell-based; conditions: BV-2, 24 h; procedure, shortened: as §1
C6 [6] = experiment: Inhibition of LPS-induced NO production in rat C6 cells incubated for 24 hrs by Griess reagent based assay; assay type: functional, cell-based; conditions: C6, 24 h
Procedure, shortened: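 C6 cells at 5×10^5 cells/mL, LPS 10 μg/mL plus compound at 2.5–40 μM final for 24 h. Nitrite measured with Griess reagent at 540 nm against a NaNO2 standard; IC50 from three repeats.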

[7] = Inhibition of LPS-induced NO production in mouse BV-2 cells incubated for 24 hrs by Griess reagent based assay; assay type: functional, cell-based; conditions: BV-2, 24 h
Procedure, shortened: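 BV2 cells at 5×10^5 cells/mL, LPS 1 μg/mL plus compound at 2.5–40 μM final for 24 h. Supernatant nitrite measured with Griess reagent for 15 min at room temperature in the dark, 540 nm, against a NaNO2 standard curve; IC50 from three repeats.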

[8] = Tmax in Sprague-Dawley rat at 50 mg/kg, ip up to 24 hrs by LC-MS analysis; assay type: ADME, organism-based; conditions: in vivo
Procedure, shortened: (§2)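 Male Sprague-Dawley rats, six per group, single 50 mg/kg intraperitoneal dose; parameters derived by non-compartmental analysis using the linear trapezoidal method; mean ± SD, n = 6.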

[9] = Half life in Sprague-Dawley rat at 50 mg/kg, ip up to 24 hrs by LC-MS analysis; assay type: ADME, organism-based; conditions: in vivo; procedure, shortened: as §2
[10] = Cmax in Sprague-Dawley rat at 50 mg/kg, ip up to 24 hrs by LC-MS analysis; assay type: ADME, organism-based; design: route intraperitoneal, dose 50 mg/kg, time <=24; conditions: in vivo; procedure, shortened: as §2
[11] = Antioxidant activity assessed as DPPH radical scavenging activity incubated for 30 mins; assay type: functional
Procedure, shortened: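 Compound in ethanol at 2.5–40 μM final, mixed 1:1 with 700 μmol/L ethanolic DPPH; 30 min in the dark at room temperature, absorbance at 515 nm. Serotonin used as standard; EC50 from three independent experiments.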

BV-2 [12] = experiment: Inhibition of LPS-induced TNFalpha production in mouse BV-2 cells after 24 hrs by ELISA; assay type: functional, cell-based; conditions: dose 10-40 µM
Procedure, shortened: (§3)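 BV2 cells at 5×10^5 cells/mL stimulated with LPS 1 μg/mL; compound at 10, 20 or 40 μM final for 24 h, DMSO in blanks. Supernatant TNF-α and IL-10 measured by sandwich ELISA and PGE2 by competitive ELISA, OD at 450 nm; at least three independent experiments.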

BV-2 [13] = experiment: Antiinflammatory activity against LPS-induced mouse BV-2 cells assessed as decrease in ROS production at 10 to 40 uM after 6 hrs by DCFH-DA fluorescence probe based flow cytometric analysis; assay type: functional, cell-based; conditions: dose 10-40 µM
Procedure, shortened: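 BV2 cells with LPS 1 μg/mL and compound at 10, 20 or 40 μM for 6 h, then DCFH-DA 20 μM final for 30 min at 37 °C. Washed in cold PBS and read by flow cytometry, excitation 485 nm and emission 530 nm.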

BV-2 [14] = experiment: Antiinflammatory activity against LPS-induced mouse BV-2 cells assessed as increase in IL-10 production at 40 uM after 24 hrs by ELISA; assay type: functional, cell-based; procedure, shortened: as §3
BV-2 [15] = experiment: Antiinflammatory activity against LPS-induced mouse BV-2 cells assessed as decrease in INOS protein expression at 40 uM after 24 hrs by Western blot analysis relative to control; assay type: functional; design: scale not given: the % may be the effect or the level left
Procedure, shortened: (§4)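 BV2 cells in DMEM with 10% FBS; LPS 1 μg/mL plus compound at 10, 20 or 40 μM final for 24 h. Lysates in RIPA with 1 mM PMSF; 30 μg protein on 8% SDS-PAGE and blotted for iNOS and COX-2, GAPDH as reference; ECL detection and densitometry; at least three independent experiments.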

C6 [16] = experiment: Inhibition of LPS-induced TNFalpha production in rat C6 cells after 24 hrs by ELISA; assay type: functional, cell-based; conditions: dose 10-40 µM
Procedure, shortened: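 C6 cells at 5×10^5 cells/mL stimulated with LPS 10 μg/mL; compound at 10, 20 or 40 μM final for 24 h. Supernatant TNF-α measured by sandwich ELISA at 450 nm; at least three independent experiments.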

C6 [17] = experiment: Antiinflammatory activity against LPS-induced rat C6 cells assessed as decrease in GFAP protein expression at 20 uM after 24 hrs by DAPI staining based confocal laser microscopic method; assay type: functional, cell-based
Procedure, shortened: (§5)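 Cells on glass slides with compound at 20 μM final for 24 h: C6 with LPS 10 μg/mL stained for GFAP, BV2 with LPS 1 μg/mL stained for Iba-1. Fixed in 4% paraformaldehyde, blocked in 1% BSA/0.3% Triton X-100, primary antibody 1:100 overnight at 4 °C, secondary 1:200, DAPI mount, confocal imaging. Intensity given as % of LPS group, n = 3.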

BV-2 [18] = experiment: Antiinflammatory activity against LPS-induced mouse BV-2 cells assessed as decrease in COX2 protein expression at 40 uM after 24 hrs by Western blot analysis; assay type: functional, cell-based; procedure, shortened: as §4
BV-2 [19] = experiment: Antiinflammatory activity against LPS-induced mouse BV-2 cells assessed as decrease in iba-1 protein expression at 20 uM after 24 hrs by DAPI staining based confocal laser microscopic method; assay type: functional, cell-based; procedure, shortened: as §5

Compound	IC50 [2]	IC50 [3]	IC50 (C6 [4])	IC50 (BV-2 [5])	IC50 (C6 [6])	IC50 [7]	further results
O=C(O)c1ccccc1O [SALICYLIC ACID]	> 40 µM	> 40 µM	–	–	–	–	Activity [1]: Toxic; Activity (Mus musculus): Active
O=C(NCCc1c[nH]c2ccc(Cl)cc12)c1ccccc1Nc1ccccc1	0.58 µM	1.34 µM	79.3 µM	62.4 µM	–	–	Ratio IC50 (Homo sapiens): 2.31
O=C(NCCc1c[nH]c2ccccc12)c1ccc(O)cc1O	25 µM	> 40 µM	> 100 µM	> 100 µM	> 40 µM	> 40 µM	–
CNc1ccccc1C(=O)NCCc1c[nH]c2ccccc12	> 40 µM	> 40 µM	> 100 µM	> 100 µM	> 40 µM	> 40 µM	–
Cc1c(Cl)cccc1Nc1ccccc1C(=O)NCCc1c[nH]c2ccccc12	14.5 µM	–	71.1 µM	54.6 µM	–	–	–
CN(c1ccccc1)c1ccccc1C(=O)NCCc1c[nH]c2ccccc12	> 40 µM	–	28.5 µM	7.98 µM	–	–	–
Cc1ccc2[nH]cc(CCNC(=O)c3ccccc3Nc3ccccc3)c2c1	1.47 µM	27 µM	87.9 µM	64.6 µM	–	–	Ratio IC50 (Homo sapiens): 18.4
O=C(NCCc1c[nH]c2ccccc12)c1cc(Cl)ccc1O	10.4 µM	> 40 µM	> 100 µM	> 100 µM	> 40 µM	> 40 µM	–
Cc1ccc2[nH]cc(CCNC(=O)c3ccccc3O)c2c1	> 40 µM	> 40 µM	> 100 µM	> 100 µM	> 40 µM	> 40 µM	–
Cc1cccc(Nc2ccccc2C(=O)NCCc2c[nH]c3ccc(O)cc23)c1C	1.4 µM	–	80.5 µM	56.4 µM	–	–	–
O=C(NCCc1c[nH]c2ccccc12)c1ccc(F)cc1O	> 40 µM	> 40 µM	> 100 µM	> 100 µM	> 40 µM	> 40 µM	–
COc1ccc2[nH]cc(CCNC(C)=O)c2c1 [MELATONIN]	–	–	–	–	–	–	Activity [1]: Toxic; Tmax [8]: 11.4 min; half-life [9]: 32.4 min; Cmax [10]: 1150 ng/mL; EC50 [11]: > 40 µM
Cc1ccc2[nH]cc(CCNC(=O)c3ccccc3Nc3cccc(Cl)c3C)c2c1	9.72 µM	–	66.1 µM	73.7 µM	–	–	–
NCCc1c[nH]c2ccc(O)cc12 [SEROTONIN]	–	–	–	–	–	–	EC50 [11]: 0.63 µM
CN(C)c1ccccc1C(=O)NCCc1c[nH]c2ccc(O)cc12	0.57 µM	–	> 100 µM	> 100 µM	> 40 µM	> 40 µM	–
Cc1ccc(O)c(C(=O)NCCc2c[nH]c3ccccc23)c1	> 40 µM	> 40 µM	> 100 µM	> 100 µM	> 40 µM	> 40 µM	–
COc1ccc2[nH]cc(CCNC(=O)c3ccccc3Nc3ccccc3)c2c1	2.76 µM	38.6 µM	89.3 µM	> 100 µM	7.61 µM	19.9 µM	Ratio IC50 (Homo sapiens): 14
Cc1cccc(Nc2ccccc2C(=O)NCCc2c[nH]c3ccccc23)c1C	2.31 µM	–	95.2 µM	55.1 µM	–	–	–
O=C(NCCc1c[nH]c2ccccc12)c1cc2ccccc2cc1O	2.18 µM	39.2 µM	> 100 µM	> 100 µM	13.2 µM	59 µM	Ratio IC50 (Homo sapiens): 18
COc1ccc2[nH]cc(CCNC(=O)c3ccccc3Nc3cccc(Cl)c3C)c2c1	> 40 µM	–	62.4 µM	> 100 µM	–	–	–
O=C(NCCc1c[nH]c2ccccc12)c1ccccc1Nc1ccccc1	2.62 µM	0.47 µM	115 µM	> 100 µM	15.3 µM	25.9 µM	inhibition (BV-2 [12]): Dose-dependent effect; Activity (BV-2 [13]): Active; Ratio IC50 (Homo sapiens): 0.18; Activity (BV-2 [14]): inactive; Activity (BV-2 [15]): 66%; inhibition (C6 [16]): Dose-dependent effect; Activity (C6 [17]): Active; Activity (BV-2 [18]): Active; EC50 [11]: > 100 µM; Activity (BV-2 [19]): Active
O=C(NCCc1c[nH]c2ccc(O)cc12)c1ccccc1O	0.8 µM	1.74 µM	> 100 µM	> 100 µM	> 40 µM	> 40 µM	Ratio IC50 (Homo sapiens): 2.18
CN(C)c1ccccc1C(=O)NCCc1c[nH]c2ccccc12	> 40 µM	–	> 100 µM	> 100 µM	> 40 µM	22.9 µM	–
O=C(NCCc1c[nH]c2ccccc12)c1ccccc1O	> 40 µM	–	> 100 µM	> 100 µM	> 40 µM	26.4 µM	–
